Hits are enriched below; roughly 1.5% of the tested compounds scored in any of these assays.
MITF act: activators of MITF-driven TRPM1 promoter reporter, primary screen, cell-based, SK-MEL-5, luciferase, single point. activation, % at 12.5 µM. 300,000 tested, 0.75% active. SK-MEL-5 TRPM1-promoter luciferase, 24 h; % of positive control, neutral wells = 0. AID 588334, 2011;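 active = mean activation of at least 80% with every replicate also reaching 80%; inconclusive = mean reaches 80% but some replicate falls short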
Wnt act: Wnt/beta-catenin pathway activators, primary screen, cell-based, plate reader, single point. Wnt/beta-catenin reporter cell assay, activator. activation, % at 9.35 µM. 300,000 tested, 1.2% active. AID 743398, 2014; in the data active = activation above about 30%, passing the limit was not always enough; inconclusive = no clear call, values can overlap the other calls
PGC1a acetyl inh: inhibitors of PGC1a acetylation signal, primary screen, cell-based, U2OS, AlphaScreen, inhibitor mode; AlphaScreen anti-acetyl-lysine; with virally co-expressed GCN5 acetyltransferase; inhibition, % at 15.6 µM; 350,000 tested, 0.17% active;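 active = every replicate shows inhibition of at least 40%; inconclusive = mean inhibition at least 40% but some replicate below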
Cneo AK release: Cryptococcus neoformans cell lysis inducers, primary screen, AK release luminescence, single concentration | C. neoformans lysis, adenylate kinase release luminescence, 4 h; normalised: neutral wells 0, clomiphene wells 100 | lysis activity, % at 15 µM | 360,000 tested, 0.2% active;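 active = mean lysis activity across replicates of at least 80%, whatever share of replicates individually reach that level; inactive = mean lysis activity below 80%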
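Material – Cryptococcus neoformans yeast cells · Quantity – 5 × 10^6 yeast cells/mL · Buffer or medium – YPD medium · Compound – single dose · Timing – 4 h static compound exposure, 37 °C, read 1 h post-reagent · Signal – adenylate kinase release luminescence · Read-out basis – lysis from increased AK signal · Benchmarks – Clomiphene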
Each line names hits and unclear results; the compound was inactive in the other large screens.

CCS(=O)(=O)Nc1ccc2c(c1)C(=O)N(C)C[C@H](OC)[C@@H](C)CN(C(=O)COC)[C@@H](C)CO2	none (no result: MITF act, Wnt act)
CO[C@@H]1CN(C)C(=O)c2cc(NS(C)(=O)=O)ccc2OC[C@@H](C)N(CC2CCOCC2)C[C@@H]1C	none (no result: MITF act, Wnt act)
C/C(=N/NC(=O)c1cc(C(C)C)[nH]n1)c1cccs1	Wnt act 33.1
O=C(c1ccccc1)c1ccc(-c2ccc(O)cc2)cc1	Wnt act 35 (no result: PGC1a acetyl inh)
CO[C@H]1CN(C)C(=O)c2cc(NC(=O)C3CCC3)ccc2OC[C@@H](C)N(Cc2nccs2)C[C@H]1C	none (no result: MITF act, Wnt act, PGC1a acetyl inh)
CCOC(=O)c1c(C)[nH]c(/C(C)=N/NC(=O)c2cccnc2)c1C	none (no result: MITF act)
Cc1ccc(C(=O)Nc2ccc3ncccc3c2)cc1	Cneo AK release 129 (no result: PGC1a acetyl inh)
O=C(Nc1nc2c(s1)CCCC2)c1ccc(Br)o1	none (no result: Wnt act)
COC(=O)c1ccc(N=NN2CCCCCC2)cc1	MITF act 105.7
COc1ccc(C2CC(c3ccc(F)cc3)=NN2c2ccccc2)cc1OC (configuration not stated)	none (no result: MITF act)
Cc1cc(C)nc(NS(=O)(=O)c2ccc(NS(=O)(=O)c3ccccc3)cc2)n1	none
C[C@@H]1CN([C@H](C)CO)C(=O)c2cc(NC(=O)Cc3ccccc3)ccc2O[C@@H](C)CCCCO[C@H]1CN(C)S(=O)(=O)c1ccc(F)cc1	none (no result: MITF act, Wnt act)
C[C@H]1CN([C@@H](C)CO)C(=O)c2cc(/C=C/c3ccccc3)cnc2O[C@@H]1CN(C)Cc1ccccc1	none (no result: MITF act, Wnt act)
O=C(NC(=S)Nc1cnc2ccccc2c1)c1ccccc1	Wnt act 53 (no result: PGC1a acetyl inh)
Cc1ccc(C(=O)Nc2ncc(Cc3ccccc3)s2)o1	Wnt act 51
COc1ccc(S(=O)(=O)N(C)C[C@@H]2OCc3cn(nn3)CCCC(=O)N([C@@H](C)CO)C[C@@H]2C)cc1	none (no result: MITF act, Wnt act)
O=C(NC(=S)Nc1nc2ccccc2s1)c1ccco1	Wnt act 53 (no result: PGC1a acetyl inh, Cneo AK release)
c1ccc(Cn2c(-c3ccco3)nc3nc4ccccc4nc32)cc1	MITF act 90, Wnt act 38
CO[C@H]1CN(C)C(=O)c2ccc(NS(=O)(=O)c3ccc(C)cc3)cc2OC[C@H](C)N(Cc2nccs2)C[C@@H]1C	none (no result: MITF act, Wnt act, Cneo AK release)
Cc1ccc(S(=O)(=O)N2CC[C@@H]3[C@H]2c2cc(-c4ccccc4F)ccc2N[C@@H]3CO)cc1	Cneo AK release 104.3 (no result: MITF act, Wnt act)
O=C(N/N=C\C=C\c1ccco1)c1cc(-c2ccc3ccccc3c2)n[nH]1	Wnt act 56.8 (no result: PGC1a acetyl inh, Cneo AK release)
Cc1ccc(NC(=O)Nc2cccc(C)n2)cc1	Wnt act 40
c1ccc(-c2nc(-c3cccs3)[nH]c2-c2ccccc2)cc1	none
O=C(C1CCCC1)N1CC2(C1)[C@H](c1ccccc1)[C@H](CO)N2CC1CC1	none (no result: MITF act, Wnt act, Cneo AK release)
CC1CCc2sc(C(=O)N3CCC(C(N)=O)CC3)cc2C1 (configuration not stated)	Wnt act 36 (no result: MITF act)
COc1cc(C)ccc1OCCOc1ccccc1Cl	MITF act 90.3 (no result: Wnt act)
NC(=O)c1c(NC(=O)c2cccs2)sc2c1CCCCCC2	MITF act 118.0 (no result: Wnt act)
COc1ccc(-c2nc(NC3=NCCCCC3)sc2C)cc1	none (no result: PGC1a acetyl inh, Cneo AK release)
C[C@@H]1CN([C@@H](C)CO)C(=O)Cc2cc(NS(=O)(=O)c3ccc(F)cc3)ccc2O[C@H]1CN(C)C(=O)Nc1cccc2ccccc12	none (no result: MITF act, Wnt act, Cneo AK release)
C[C@@H]1CN([C@@H](C)CO)C(=O)CCCn2nncc2CO[C@@H]1CN(C)Cc1cccnc1	none (no result: MITF act, Wnt act, Cneo AK release)
O=C(NCc1ccccn1)[C@H]1[C@H](CO)[C@H]2Cn3c(cccc3=O)[C@@H]1N2CC1CCCC1	none (no result: MITF act, Wnt act, Cneo AK release)
COc1cccc(C(=O)Nc2nnc(-c3ccccc3)s2)c1OC	Wnt act 45 (no result: PGC1a acetyl inh)
C[C@@H]1CCCCO[C@H](CN(C)CC2CCCCC2)[C@H](C)CN([C@@H](C)CO)C(=O)c2cc(NS(=O)(=O)c3cn(C)cn3)ccc2O1	none (no result: MITF act, Wnt act, PGC1a acetyl inh)
COC(=O)c1ccc(COc2ccc(/C=N/N3CCN(C)CC3)cc2)cc1	none (no result: Cneo AK release)
